A selection: hits, their analogues and other compounds. The true share with any hit is near 3.5%.
ERAP1 inh – blocks human ERAP1 aminopeptidase activity. Q9NZ08. recombinant ERAP1, Leu-AMC fluorescence, 60 min. inhibition, % at 10.7 µM. 0.15% of 340,000 active. AID 652197;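 active = mean replicate inhibition of at least 30%, or all replicates individually reaching that 30% level; inactive = mean below 30% and not every replicate reaching it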
Target sequence (Q9NZ08 whole entry, looked up): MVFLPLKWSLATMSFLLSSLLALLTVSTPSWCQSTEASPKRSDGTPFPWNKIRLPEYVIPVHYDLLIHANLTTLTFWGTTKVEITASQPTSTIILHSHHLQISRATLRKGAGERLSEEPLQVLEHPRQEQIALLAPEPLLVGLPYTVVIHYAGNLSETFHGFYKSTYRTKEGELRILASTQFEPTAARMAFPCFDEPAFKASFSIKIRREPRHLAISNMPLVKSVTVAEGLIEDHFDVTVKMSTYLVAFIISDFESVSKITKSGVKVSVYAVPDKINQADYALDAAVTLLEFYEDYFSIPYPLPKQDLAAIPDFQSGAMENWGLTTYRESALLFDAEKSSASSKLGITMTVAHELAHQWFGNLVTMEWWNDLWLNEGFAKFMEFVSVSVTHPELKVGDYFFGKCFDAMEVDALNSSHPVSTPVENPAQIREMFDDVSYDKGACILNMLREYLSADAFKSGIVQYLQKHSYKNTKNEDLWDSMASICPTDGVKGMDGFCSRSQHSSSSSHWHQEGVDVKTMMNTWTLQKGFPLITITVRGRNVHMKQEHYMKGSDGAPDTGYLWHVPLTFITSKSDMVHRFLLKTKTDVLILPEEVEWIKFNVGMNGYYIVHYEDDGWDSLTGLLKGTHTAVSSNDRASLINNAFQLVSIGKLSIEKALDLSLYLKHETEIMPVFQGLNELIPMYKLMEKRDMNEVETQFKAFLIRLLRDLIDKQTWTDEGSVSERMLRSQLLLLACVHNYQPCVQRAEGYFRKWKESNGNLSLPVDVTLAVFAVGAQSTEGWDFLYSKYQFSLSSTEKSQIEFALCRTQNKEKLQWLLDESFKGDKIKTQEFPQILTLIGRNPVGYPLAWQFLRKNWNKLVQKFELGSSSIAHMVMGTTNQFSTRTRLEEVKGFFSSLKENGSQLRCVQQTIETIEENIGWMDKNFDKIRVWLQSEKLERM
Cneo AK release – causes C. neoformans cell lysis | adenylate kinase release luminescence, 4 h; normalised: neutral wells 0, clomiphene wells 100 | lysis activity, % at 15 µM | 0.2% of 360,000 active;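 active = mean lysis activity across replicates of at least 80%, whatever share of replicates individually reach that level; inactive = mean lysis activity below 80%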
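Assay system: Cryptococcus neoformans yeast cells / Dosing: single-point compound dose / Timing: 4 h at 37 °C static, read 1 h later / Measured by: luminescence of released adenylate kinase using an AK detection reagent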
Env fusion inh – HIV envelope-mediated fusion inhibition; 1.1% of 360,000 active; HeLa-JRFL Env/CEM21 cell fusion, luciferase; inhibition, % at 12.3 µM; AID 651610;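 active = mean replicate inhibition score of at least 50 and every replicate individually at or above 50; inconclusive = only one of the two criteria met; inactive = mean below 50 and not all replicates reaching 50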
esBAF inh – SWI/SNF esBAF complex inhibition; mouse ES cells, Bmi1-luciferase knock-in reporter, 24 h; 100% = twice the neutral-well signal; reporter increase, % at 12.5 µM; 2% of 350,000 active; in the data active = activation above about 40%; inconclusive = no clear call, values can overlap the other calls;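 also: a rise in the Bmi1 reporter signal indicates esBAF inhibition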
Wnt act – activates Wnt/beta-catenin signaling in a reporter cell assay | activator, plate reader | activation, % at 9.35 µM | 1.2% of 300,000 active | AID 743398; in the data active = activation above about 30%, passing the limit was not always enough; inconclusive = no clear call, values can overlap the other calls
MITF TRPM1 HTS – increases MITF-driven TRPM1 promoter luciferase signal; activation, % at 12.5 µM; 0.75% of 300,000 active; SK-MEL-5 TRPM1-promoter luciferase, 24 h; % of positive control, neutral wells = 0;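 active = mean activation of at least 80% with every replicate also reaching 80%; inconclusive = mean reaches 80% but some replicate falls short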
Of the large screens only hits and unclear results are named; the others gave an inactive call.

C[C@H]1CN([C@@H](C)CO)C(=O)c2cc(NC(=O)Cc3cn(C)c4ccccc34)ccc2O[C@@H]1CN(C)Cc1ccc(Oc2ccccc2)cc1	none (no result: Wnt act, MITF TRPM1 HTS)
COC(=O)c1ccc(N=Nc2ccccc2)cc1	esBAF inh 76.3
C[C@@H]1CN([C@@H](C)CO)C(=O)c2cc(-c3ccccc3F)cnc2O[C@@H]1CN(C)C(=O)C1CC1	none (no result: esBAF inh, Wnt act, MITF TRPM1 HTS)
Cc1ccc(-c2csc(NC(=O)c3ccno3)n2)cc1	esBAF inh 60 (no result: ERAP1 inh)
Clc1ccccc1OCc1nc(-c2ccccn2)no1	Wnt act 39 (no result: ERAP1 inh)
COc1cc(SC)ccc1C(=O)NC(C)C	none
Cc1nnc(NC(=O)c2ccc(Br)cc2)s1	MITF TRPM1 HTS 93.9 (no result: ERAP1 inh)
c1ccc(Nc2ncnc3c2oc2ccccc23)cc1	esBAF inh 87.7 (no result: ERAP1 inh)
O=C(COc1ccc(F)cc1)c1c(O)cc(O)cc1O	none
O=C(Nc1sc2c(c1C(=O)O)CCCC2)c1ccc(F)cc1	esBAF inh 68 (no result: MITF TRPM1 HTS)
Cc1ccc(S(=O)(=O)N(C)C[C@@H]2Oc3c(NC(=O)NC(C)C)cccc3C(=O)N([C@@H](C)CO)C[C@@H]2C)cc1	none (no result: Env fusion inh, Wnt act, MITF TRPM1 HTS)
Cn1c(C(=O)NCCc2c[nH]c3ccccc23)cc2sccc21	esBAF inh 74, MITF TRPM1 HTS 101
COc1cccc(S(=O)(=O)Nc2ccc3c(c2)[C@@H]2C[C@H](CC(=O)NCC(F)(F)F)O[C@H](CO)[C@@H]2O3)c1	none (no result: Wnt act, MITF TRPM1 HTS)
C#CCn1c(S(=O)(=O)Cc2ccc(C)cc2)nc(-c2ccccc2)c1-c1ccccc1	Env fusion inh 146.1 (no result: ERAP1 inh, Wnt act)
CO[C@H]1CN(C)C(=O)c2ccc(NC(C)=O)cc2OC[C@H](C)N(C(=O)c2ccccc2)C[C@@H]1C	none (no result: Wnt act, MITF TRPM1 HTS)
CCOC(=O)N1CCN(C(=O)c2ccc3c(c2)sc2nc(-c4ccccc4)cn23)CC1	esBAF inh 78.6 (no result: ERAP1 inh, Env fusion inh, Wnt act)
O=C(c1ccc(Cl)s1)N1CCCC1	none (no result: ERAP1 inh)
COc1cccc(Nc2nc(-c3sc(NC(=O)CC(C)C)nc3C)cs2)c1	none
COc1ccc(C(=O)CN2C(=O)c3ccccc3S2(=O)=O)cc1Br	none (no result: esBAF inh)
Cc1ccc(NC(=O)CSc2nnc3ccccn23)c(Cl)c1	esBAF inh 66.2 (no result: MITF TRPM1 HTS)
CCCN1[C@@H]2Cn3c(cccc3=O)[C@H]1[C@@H](C(=O)N[C@@H](C)c1ccccc1)[C@@H]2CO	none (no result: Cneo AK release, Env fusion inh, esBAF inh, Wnt act, MITF TRPM1 HTS)
COc1ccc([C@@H]2[C@@H]3C(=O)N(C(C)(C)C)C(=O)[C@@H]3[C@]3(Cc4ccccc4)C(=O)N(c4cccc(C)c4)C(=O)N23)cc1	none
Cc1ccc(OCc2cc(C(=O)N3CCN(C)C[C@@H]3c3ccccc3)no2)cc1C	MITF TRPM1 HTS 113 (no result: esBAF inh)
Cc1nc(C)c(-c2csc(NCc3ccccc3)n2)s1	none (no result: ERAP1 inh, Cneo AK release, esBAF inh)
O=C(Nc1ccc(S(=O)(=O)N2CCCCC2)cc1)c1ccc(CN2CCOCC2)cc1	none (no result: ERAP1 inh, Env fusion inh, Wnt act)
C[C@@H]1CN([C@@H](C)CO)C(=O)c2cc(NC(=O)C3CCCCC3)ccc2O[C@@H](C)CCCCO[C@@H]1CN(C)C(=O)NC1CCCCC1	Cneo AK release 96.9 (no result: Wnt act, MITF TRPM1 HTS)
CC1(Cc2ccccc2OC(F)(F)F)C(=O)Nc2cc(-c3ccccc3Cl)ccc21 (centres undefined)	Env fusion inh 55.6 (no result: MITF TRPM1 HTS)
COc1ccc(C(=O)Cc2ccc(F)cc2)c(OC)c1	esBAF inh 76.0
COc1ccccc1Cc1c(-c2ccc(OC)c(OC)c2)nc2ccc(Cl)cn12	none (no result: MITF TRPM1 HTS)
Cc1cc2nc(-c3ccccc3O)[nH]c2cc1C	none
COc1cc(C(=O)NCC2CCCO2)ccc1OCc1ccc(Cl)cc1Cl (centres undefined)	Env fusion inh 67.4 (no result: Cneo AK release)
CC1(C)Cc2c(sc3nc(-c4ccccc4)n(N)c(=O)c23)CO1	esBAF inh 42.6 (no result: ERAP1 inh, Env fusion inh, Wnt act)
O=C(Nc1ccc(N2CCCCC2)cc1)c1cccnc1	esBAF inh 61.9 (no result: ERAP1 inh, Env fusion inh, Wnt act)
C#CCn1c(S(=O)(=O)Cc2ccccc2Cl)nc(-c2ccccc2)c1-c1ccccc1	Env fusion inh 79.1 (no result: ERAP1 inh, Wnt act)
C[C@@H]1CN([C@H](C)CO)C(=O)Cc2cc(NC(=O)CCC(F)(F)F)ccc2O[C@@H]1CN(C)S(=O)(=O)c1ccc(F)cc1	none (no result: Wnt act, MITF TRPM1 HTS)
Cc1ccc(/C=N/Nc2ccc(C(=O)O)cc2)s1	Env fusion inh 63.7
Cc1ccc(-c2csc(NC(=O)c3ccc(F)cc3)c2C(=O)O)cc1	esBAF inh 59
